“Also recorded” adds a separate entry of the source.
How the values were obtained:
[1] = system: Distal-less; settings: overexpressed; ref [13],[14]; cited from earlier work
[2] = system: GFP-Wingless; test: In vivo trapping of GFP-Wingless at the surface of wing imaginal disc cells; set-up: species or system Drosophila; settings: overexpressed with ptc-Gal4 in wing imaginal discs
Method in brief: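 GFP-Wingless knock-in wing discs with V5-tagged human GPC4, GPC6, GPC3 or GPC5 driven by ptc-Gal4, crossed at 25°C. Surface capture of GFP-Wingless imaged by confocal microscopy after immunostaining with Alexa-conjugated secondaries and DAPI mounting. Three independent repeats.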

[3] = system: senseless; settings: overexpressed; ref [13],[14]; cited from earlier work
[4] = system: GFP-Wingless[S239A]; test: In vivo trapping of GFP-Wingless[S239A] at the surface of imaginal disc cells; set-up: species or system Drosophila; settings: glypican overexpressed with ptc-Gal4 in imaginal discs
[5] = system: senseless; test: Effect of overexpression on high target gene senseless in wing discs; format: in vivo, Drosophila; settings: driven with ptc-Gal4 in wing discs
Method in brief: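 Wing discs from crosses at 25°C, with V5-tagged human glypican UAS-attB transgenes driven by ptc-Gal4 (senseless) or en-Gal4 (Distal-less). Discs immunostained with Alexa-conjugated secondaries, DAPI-mounted and imaged by confocal microscopy. Distal-less signal quantified in boxed regions and plotted separately for anterior and posterior compartments. Three independent repeats.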

[6] = Lipid binding of furin-site mutant vs wild-type Dlp^core; settings: furin sites destroyed: K398Q, K399A, R402Q, R438Q, R441A
[7] = system: GFP-Wingless; settings: culture medium, literature; ref [6],[22]; cited from earlier work
[8] = system: extracellular Wingless; test: In vivo trapping of endogenous extracellular Wingless in wing discs; set-up: species or system Drosophila; settings: overexpressed with ptc-gal4 in wing discs; extracellular Wingless staining
Method in brief: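 HA-tagged wild-type or point-mutant Dlp/Dally transgenes (attP2 landing site) driven by ptc-gal4, crossed at 25°C. Wing discs immunostained for extracellular Wingless using an extracellular staining protocol, DAPI-mounted and imaged on a confocal microscope. Three independent repeats.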

B1: Dlp: Drosophila glypican Dally-like protein (protein)
chain: PQVAALAAPNPAGGVAGSSIIDQFSPNCSAVTHIFQARGIDAIEIPQKPSNERVLRYCESPSVGTCCTYNMETRMAMQSRQQLEGHTKDQISRMSGILGSKATKFKDIFTALLKESRTQFNSMFIRTYGVIYERNSYVFSDLFKELETYFANGRVDLLEVMDKFFNTLYQKMFTVLNTQYTFDENYMRCVSEHMKELKPFGDVPDKLSVQIKRSFVATRTYGQALTTASEVAKKVLNVRLNADCTGALTKMQHCGACKGYTEKPCTNYCVNVIKGCLHYQHEFDSEWENFAMAMDKVAERLLGSFNIVMVVEPLNIKISEAIMNFQDSGQDITNRVFQGCGRPKLKKMKRSISPKLQGVQILNARSPVEADTLDIDETLDEAIVLRERRAAEPGSQETSAQQSQEQGVGKSGNGGGGGGGNNRRQQQRRKQQQQRRKQQNNRDDNDDDDNESGGGREPILDRIVRDIRQRVKDYKKFWSNLPHSVCSNEDIASSSDVDGMCWNGHTIDRYMHSITTEHGSNPEFTGNPASTKQTAQMASQLSHLKNAIVHLRNAYNGQDVEWSEQEELPYAGSGAGSGSGSEDDEDDDEGSGLGPFEPSHKPDVERPSVDADNDDDEDAGGRGHMPTHTSRPTSGVDDKNPLIHTTHFDQDHNDLDEDHRQLDEDEDTDAG
modifications: left off: HA, end not stated, kept
In the case of B1, the “biphasic activity in wing imaginal discs: distal-less” value [1] is given as “extending the range of the low target gene distal-less”, the “trapping of GFP-Wingless at the cell surface” value (“trapping … at the cell surface” below) [2] is given as “duly trapped endogenous-level GFP-Wingless; also recorded: captures GFP-Wingless” and the “biphasic activity in wing imaginal discs: senseless” value [3] is given as “inhibiting the high target gene senseless”. For the same molecule, the “trapping of GFP-Wingless[S239A] (unlipidated)” value [4] was “did not detectably trap; also recorded: not GFP-Wingless[S239A]”.

B2: GPC6: human glypican of Dlp family; secreted ΔGPI form (amino acids 1-529) in solubilisation assays (protein)
chain: DVKARSCGEVRQAYGAKGFSLADIPYQEIAGEHLRICPQEYTCCTTEMEDKLSQQSKLEFENLVEETSHFVRTTFVSRHKKFDEFFRELLENAEKSLNDMFVRTYGMLYMQNSEVFQDLFTELKRYYTGGNVNLEEMLNDFWARLLERMFQLINPQYHFSEDYLECVSKYTDQLKPFGDVPRKLKIQVTRAFIAARTFVQGLTVGREVANRVSKVSPTPGCIRALMKMLYCPYCRGLPTVRPCNNYCLNVMKGCLANQADLDTEWNLFIDAMLLVAERLEGPFNIESVMDPIDVKISEAIMNMQENSMQVSAKVFQGCGQPKPAPALRSARSAPENFNTRFRPYNPEERPTTAAGTSLDRLVTDIKEKLKLSKKVWSALPYTICKDESVTAGTSNEEECWNGHSKARYLPEIMNDGLTNQINNPEVDVDITRPDTFIRQQIMALRVMTNKLKNAYNGNDVNFQDTSDESSGSGSGSGCMDDVCPTEFEFVTTEAPAVDPDRREVDS
modifications: left off: V5, internal (immediately after the signal peptide), state not stated
For B2, the “effect on high target gene senseless” value [5] was “inhibit the high target gene senseless” and the “trapping … at the cell surface” value ([2]; listed as hGPC6) was “trapped Wingless”.

B3: furin mutant form: Dlp^core form where both furin sites were destroyed (protein)
chain: DQFSPNCSAVTHIFQARGIDAIEIPQKPSNERVLRYCESPSVGTCCTYNMETRMAMQSRQQLEGHTKDQISRMSGILGSKATKFKDIFTALLKESRTQFNSMFIRTYGVIYERNSYVFSDLFKELETYFANGRVDLLEVMDKFFNTLYQKMFTVLNTQYTFDENYMRCVSEHMKELKPFGDVPDKLSVQIKRSFVATRTYGQALTTASEVAKKVLNVRLNADCTGALTKMQHCGACKGYTEKPCTNYCVNVIKGCLHYQHEFDSEWENFAMAMDKVAERLLGSFNIVMVVEPLNIKISEAIMNFQDSGQDITNRVFQGCGRPKLQAMKQSISPKLQGVQILNARSPVEADTLDIDETLDEAIVLQERAAAEPGSQETSAQQSQEQGVGKSGNGGGGGGGNNRRQQQRRKQQQQRRKQQNNRDDNDDDDNESGGGREPILDRIVRDIRQRVKDYKKFWSNLPHSVCSNEDIASSSDVDGMCWNGHTIDRYMHSITTEHGSNPEFTGNPASTKQTAQMASQLSHLKNAIVHLRNAYNGQDVEWSEQ
modifications: left off: Twin-Strep, C-terminal, cleaved
For B3, the “lipid binding behaviour vs wild-type form” value [6] was “No difference in lipid binding behaviour”.

B4: GPC4: human glypican of Dlp family; secreted ΔGPI form (amino acids 1-487) in solubilisation assays (protein)
chain: ALLAAELKSKSCSEVRRLYVSKGFNKNDAPLHEINGDHLKICPQGSTCCSQEMEEKYSLQSKDDFKSVVSEQCNHLQAVFASRYKKFDEFFKELLENAEKSLNDMFVKTYGHLYMQNSELFKDLFVELKRYYVVGNVNLEEMLNDFWARLLERMFRLVNSQYHFTDEYLECVSKYTEQLKPFGDVPRKLKLQVTRAFVAARTFAQGLAVAGDVVSKVSVVNPTAQCTHALLKMIYCSHCRGLVTVKPCYNYCSNIMRGCLANQGDLDFEWNNFIDAMLMVAERLEGPFNIESVMDPIDVKISDAIMNMQDNSVQVSQKVFQGCGPPKPLPAGRISRSISESAFSARFRPHHPEERPTTAAGTSLDRLVTDVKEKLKQAKKFWSSLPSNVCNDERMAAGNGNEDDCWNGKGKSRYLFAVTGNGLANQGNNPEVQVDTSKPDILILRQIMALRVMTSKMKNAYNGNDVDFFDISDESSGEGSGSGCEYQQCPSEFDYNATDHAGKSANEKADS
modifications: left off: V5, internal (immediately after the signal peptide), state not stated
With B4 the “effect on high target gene senseless” value [5] was “inhibit the high target gene senseless” and the “trapping … at the cell surface” value ([2]; listed as hGPC4) was “trapped Wingless”.

B5: Afamin: lipid-binding protein (protein, UniProt P43652 22-599, looked up)
Afamin: LPTQPRDIENFNSTQKFIEDNIEYITIIAFAQYVQEATFEEMEKLVKDMVEYKDRCMADKTLPECSKLPNNVLQEKICAMEGLPQKHNFSHCCSKVDAQRRLCFFYNKKSDVGFLPPFPTLDPEEKCQAYESNRESLLNHFLYEVARRNPFVFAPTLLTVAVHFEEVAKSCCEEQNKVNCLQTRAIPVTQYLKAFSSYQKHVCGALLKFGTKVVHFIYIAILSQKFPKIEFKELISLVEDVSSNYDGCCEGDVVQCIRDTSKVMNHICSKQDSISSKIKECCEKKIPERGQCIINSNKDDRPKDLSLREGKFTDSENVCQERDADPDTFFAKFTFEYSRRHPDLSIPELLRIVQIYKDLLRNCCNTENPPGCYRYAEDKFNETTEKSLKMVQQECKHFQNLGKDGLKYHYLIRLTKIAPQLSTEELVSLGEKMVTAFTTCCTLSEEFACVDNLADLVFGELCGVNENRTINPAVDHCCKTNFAFRRPCFESLKADKTYVPPPFSQDLFTFHADMCQSQNEELQRKTDRFLVNLVKLKHELTDEELQSLFTNFANVVDKCCKAESPEVCFNEESPKIGN
For B5, the “release of soluble Wnt on addition of lipid-binding protein” value [7] is given as “enables the release of soluble Wnt”.

B6: Dally[E149R, N150T, M151Q, T152F]: Dally mutant removing predicted glycosylation site and restoring hydrophobic F (protein)
chain: KHLDLDGIHHHQHHLHSATTHHRRRLQRDSRAKDAVGGSTHQCDAVKSYFESIDIKSSGTYSEKGAICGGNCCNNATELELRDKAAGMFEQLLHHHTSSLRGVLETNAKQFQSHVLELAQISRTQFHSLFSKVYTRMVPSSRMMIHQLYTEIMNHLIYTSNYTNSNGQLGRRGIGSVQSNLEEAVRHFFVQLFPVAYHQMVHLSKNNLGDLHEDYVNCLQHNFDEMHPFGDIPQQVQSNLGKSVHMSNVFMNALLQAAEVLSEADALYGEQLTDTCKLHLLKMHYCPNCNGHHSSSRSETKLCYGYCKNVMRGCSAEYAGLLDSPWSGVVDSLNNLVTTHILSDTGIINVIKHLQTYFSEAIMAAMHNGPELEKKVKKTCGTPSLTPYSSGEPDARPPPHKNNVKWATDPDPGMVLFLSTIDKSKEFYTTIVDNFCDEQQHSRDDHSCWSGDRFGDYTQLLINPGTDSQRYNPEVPFNAKAQTGKLNELVDKLFKIRKSIGAAAPSNSIQATHDIQNDMGEGSGGGEGQIGDDEEEYGGAHGSGDGSGDGPHTPIEESEGTTTNEVESRDSGKTSG
modifications: left off: HA, end not stated, kept
With B6 the “trapping of endogenous Wingless” value [8] was “did not confer lipid-binding activity”.

From paper PMC7610841 (Nature, 2020)
